Blank lines part the entries; values can stand above or below the compound they belong to.
Legend:
[1] = Cytotoxicity against human HEK293T cells assessed as decrease in cell viability after 72 hrs by CellTiter-Glo reagent based luminescence assay; set-up: species or system HEK-293T
Outline: (§1)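 Compounds prespotted as a 1:3 dilution series, top 40 μM. Cells seeded at 375 cells/well for HEK293T and 700 cells/well for HepG2, then incubated 72 h at 37 °C, 5% CO2. Viability read as CellTiter-Glo luminescence, normalized to DMSO- and puromycin-treated wells. CC50 obtained from a four-parameter nonlinear regression fit.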

[2] = Cytotoxicity against human HepG2 cells assessed as decrease in cell viability after 72 hrs by CellTiter-Glo reagent based luminescence assay; outline: as §1
Cryptosporidium parvum [3] = assay: Antiparasitic activity against Cryptosporidium parvum SPL infected in human HCT8 cells incubated for 48 hrs by FITC/DAPI staining based fluorescence assay; assay type: functional, organism-based; details: HCT-8, 48 h
Outline: (§2)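 HCT-8 cells seeded at 2750 cells/well and dosed 24 h later with pure compounds (11-point 1:3 serial dilution, final top 25 μM), then infected with excysted oocysts at 3125 oocysts/well. Incubated 48 h at 37 °C, 5% CO2, then fixed in 4% paraformaldehyde. Parasites stained with FITC-Vicia villosa lectin and host nuclei with DAPI, imaged at 10×. Parasite spot counts and host nuclei counts taken relative to DMSO-treated wells.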

HCT-8 = assay: Cytotoxicity against human HCT8 cells; assay type: cell-based; outline: as §2
Cryptosporidium parvum [4] = assay: Antiparasitic activity against Cryptosporidium parvum BGF infected in human HCT8 cells incubated for 48 hrs by FITC/DAPI staining based fluorescence assay; assay type: functional, organism-based; details: HCT-8, 48 h; outline: as §2

Compound: COC(=O)[C@H]1O[C@@H]2C[C@H]3O[C@@H](n4cnc5c(N)ncnc54)[C@H](OC)[C@H]3O[C@@]2(O)[C@H](O)[C@@H]1O
CC50 at 72 h [1]: > 40 µM | CC50 at 72 h [2]: > 40 µM | EC50 (Cryptosporidium parvum [3]): > 25 µM | EC50 (HCT-8): > 25 µM | EC50 (Cryptosporidium parvum [4]): > 25 µM

Compound: COC(=O)[C@H]1O[C@@H]2C[C@H]3O[C@@H](n4cnc5c(N)ncnc54)[C@H](OC)[C@H]3O[C@@]2(O)[C@@H](O)[C@@H]1O
CC50 at 72 h [1]: > 40 µM | CC50 at 72 h [2]: > 40 µM | EC50 (Cryptosporidium parvum [3]): 11 µM | EC50 (HCT-8): > 25 µM | EC50 (Cryptosporidium parvum [4]): 8.8 µM

Compound: CC(=O)Oc1ccccc1C(=O)Nc1ncc([N+](=O)[O-])s1 [NITAZOXANIDE]
CC50 at 72 h [1]: > 40 µM | CC50 at 72 h [2]: > 40 µM | EC50 (Cryptosporidium parvum [3]): 2.3 µM | EC50 (HCT-8): > 25 µM | EC50 (Cryptosporidium parvum [4]): 2.9 µM

Compound: COc1ccc(C[C@H](N)C(=O)N[C@H]2[C@@H](O)[C@H](n3cnc4c(N(C)C)ncnc43)O[C@@H]2CO)cc1 [PUROMYCIN]
CC50 at 72 h [1]: 0.42 µM | CC50 at 72 h [2]: 0.83 µM | EC50 (Cryptosporidium parvum [3]): 0.6 µM | EC50 (HCT-8): 6.1 to 7 µM | EC50 (Cryptosporidium parvum [4]): 0.55 µM

Now from value to compound, other results behind:

EC50 (Cryptosporidium parvum [3]): 2.7 µM | EC50 (Cryptosporidium parvum [4]): 2.8 µM
Compound: C/C=C(\C)C(=O)O[C@H]1[C@H](O)[C@@H](C(=O)OC)O[C@@H]2C[C@H]3O[C@@H](n4cnc5c(N)ncnc54)[C@H](O)[C@H]3O[C@]21O
CC50 at 72 h [1]: > 40 µM | CC50 at 72 h [2]: > 40 µM | EC50 (HCT-8): > 25 µM

EC50 (Cryptosporidium parvum [3]): 16 µM | EC50 (Cryptosporidium parvum [4]): 21 µM
Compound: C/C=C(\CO)C(=O)O[C@H]1[C@H](O)[C@@H](C(=O)OC)O[C@@H]2C[C@H]3O[C@@H](n4cnc5c(N)ncnc54)[C@H](OC)[C@H]3O[C@]21O
CC50 at 72 h [1]: > 40 µM | CC50 at 72 h [2]: > 40 µM | EC50 (HCT-8): > 25 µM

EC50 (Cryptosporidium parvum [3]): 24 µM | EC50 (Cryptosporidium parvum [4]): 18 µM
Compound: COC(=O)[C@H]1O[C@@H]2C[C@H]3O[C@@H](n4cnc5c(N)ncnc54)[C@H](O)[C@H]3O[C@@]2(O)[C@@H](O)[C@@H]1O
CC50 at 72 h [1]: > 40 µM | CC50 at 72 h [2]: > 40 µM | EC50 (HCT-8): > 25 µM

EC50 (Cryptosporidium parvum [3]): 0.17 µM | EC50 (Cryptosporidium parvum [4]): 0.15 µM
Compound: C/C=C(\CO)C(=O)O[C@@H]1[C@@H](C(=O)OC)O[C@@H]2C[C@H]3O[C@@H](n4cnc5c(N)ncnc54)[C@H](OC)[C@H]3O[C@@]2(O)[C@@H]1O
CC50 at 72 h [1]: > 40 µM | CC50 at 72 h [2]: 24 µM | EC50 (HCT-8): 0.14 to 0.18 µM

EC50 (Cryptosporidium parvum [3]): 0.005 µM | EC50 (Cryptosporidium parvum [4]): 0.0096 µM
Compound: O=c1[nH]c(=O)n([C@H]2C[C@H](O)[C@@H](CO)O2)cc1F [FLOXURIDINE]
CC50 at 72 h [1]: 0.0084 µM | CC50 at 72 h [2]: 0.0076 µM | EC50 (HCT-8): 0.015 to 0.038 µM

Source: ChEMBL document CHEMBL4251668, “Herbicidins from Streptomyces sp. CB01388 Showing Anti- Cryptosporidium Activity” (J Nat Prod, 2018)
